The source of these data is ChEMBL document CHEMBL1944635, “Synthesis and evaluation of debromohymenialdisine-derived Chk2 inhibitors” (Bioorg Med Chem, 2012).

The species entered for assay [1] is Homo sapiens. Kind of assay: Selectivity ratio of IC50 for human CHK1 to IC50 for human CHK2.
The target in assay [2] is T1, Serine/threonine-protein kinase Chk1 (Homo sapiens, UniProt O14757).
T1 sequence (O14757 whole entry): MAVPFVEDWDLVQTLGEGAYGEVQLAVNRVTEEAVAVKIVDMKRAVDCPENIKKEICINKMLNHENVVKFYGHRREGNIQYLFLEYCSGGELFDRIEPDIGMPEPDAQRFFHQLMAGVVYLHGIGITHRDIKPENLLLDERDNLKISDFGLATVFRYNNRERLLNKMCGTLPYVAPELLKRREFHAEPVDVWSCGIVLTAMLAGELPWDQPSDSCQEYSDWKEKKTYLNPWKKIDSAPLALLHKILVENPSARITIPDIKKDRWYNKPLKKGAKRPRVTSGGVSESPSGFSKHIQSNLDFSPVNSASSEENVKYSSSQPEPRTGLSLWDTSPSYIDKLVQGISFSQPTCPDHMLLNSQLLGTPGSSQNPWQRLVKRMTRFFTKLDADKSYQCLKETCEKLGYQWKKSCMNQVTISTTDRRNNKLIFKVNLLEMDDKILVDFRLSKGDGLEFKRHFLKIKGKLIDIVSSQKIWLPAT
Kind of assay: Inhibition of human CHK1 using STK1 as substrate after 10 mins by HTRF assay. In outline:
(§1)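 Human Chk1 or Chk2 was incubated with test agent over a concentration range (final DMSO 0.2%) and STK1 substrate (50 nM for Chk1, 1 µM for Chk2) in 50 mM HEPES pH 7.0 with 5 mM MgCl2 and 1 mM DTT. The reaction was started with 100 µM ATP and ran 10 min at 30 °C. It was stopped with EDTA containing Sa-XL665 and Eu(K) antibody, then held 1 h at room temperature. TR-FRET 665/620 ratio was read, minus the negative control. IC50s are means of at least three independent experiments, each in duplicate.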

The target in assay [3] is Serine/threonine-protein kinase Chk2 (Homo sapiens, UniProt O96017). Kind of assay: Inhibition of human Chk2 using STK1 as substrate after 10 mins by HTRF assay. In outline:
as §1
On the technique in general: Time-resolved FRET reads energy transfer from a long-lived donor to a nearby acceptor.

pIC50: −log10 of the molar value. Some results are limits rather than exact numbers.

Serine/threonine-protein kinase Chk2, sequence (O96017 whole entry): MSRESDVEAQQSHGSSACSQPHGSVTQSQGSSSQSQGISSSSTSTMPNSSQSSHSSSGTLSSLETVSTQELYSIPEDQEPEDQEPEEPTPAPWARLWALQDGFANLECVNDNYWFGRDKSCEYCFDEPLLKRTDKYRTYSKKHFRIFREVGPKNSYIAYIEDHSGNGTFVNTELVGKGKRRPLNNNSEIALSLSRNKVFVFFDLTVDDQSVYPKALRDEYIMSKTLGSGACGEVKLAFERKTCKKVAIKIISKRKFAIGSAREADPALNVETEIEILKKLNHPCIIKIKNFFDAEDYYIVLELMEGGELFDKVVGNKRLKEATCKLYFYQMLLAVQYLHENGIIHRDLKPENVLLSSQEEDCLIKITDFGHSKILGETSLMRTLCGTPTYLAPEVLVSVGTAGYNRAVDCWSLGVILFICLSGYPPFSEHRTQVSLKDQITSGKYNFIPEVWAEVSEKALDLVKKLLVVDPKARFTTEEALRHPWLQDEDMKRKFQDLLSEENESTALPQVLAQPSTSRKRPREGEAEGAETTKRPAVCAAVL

For the compound `NC1=N/C(=C2/CCNC(=O)c3[nH]ccc32)C(=O)N1`, the Ratio IC50 in assay [1] was determined as 4.

For orientation: pIC50 means −log10 of the IC50, conventionally taken in molar units. Low values mean a high IC50, high ones a low IC50. `CCOC(=O)CCNC1=NC(=O)/C(=C2\CCNC(=O)c3[nH]c(-c4ccccc4)cc32)N1`: in assay [1], the Ratio IC50 was more than 36. For the same compound, the pIC50 in assay [2] was less than 5.00; in assay [3] it was 6.56.

In the case of `O=C1N=C(NCc2ccccc2)N/C1=C1/CCNC(=O)c2[nH]c(-c3ccccc3)cc21`, the Ratio IC50 in assay [1] is 32. In addition, the pIC50 is 6.04 in assay [2] and 7.55 in assay [3].

Take `CNC1=NC(=O)/C(=C2\CCNC(=O)c3[nH]c(-c4ccccc4)cc32)N1`: the Ratio IC50 in assay [1] is 38. For the same compound, the pIC50 is 5.18 in assay [2] and 6.77 in assay [3].

In the case of `O=C1N=C(NC2CCCCC2)N/C1=C1/CCNC(=O)c2[nH]c(-c3ccccc3)cc21`, the Ratio IC50 in assay [1] was more than 7. Besides, the values for the pIC50 in assay [2] and in assay [3] were less than 5.00 and 5.82, respectively.

For `NC1=NC(=O)/C(=C2\CCNC(=O)c3[nH]c(-c4ccccc4)cc32)N1`, the Ratio IC50 in assay [1] was 66. In addition, the pIC50 in assay [2] was 5.88; in assay [3], 7.70.

Consider `COc1ccc(-c2cc3c([nH]2)C(=O)NCC/C3=C2/NC(N)=NC2=O)cc1OC`, for which, in assay [1], the Ratio IC50 was 111. Further, the pIC50 is 5.81 in assay [2] and 7.85 in assay [3].

With `COc1ccc(-c2cc3c([nH]2)C(=O)NCC/C3=C2/NC(N)=NC2=O)cc1`, the Ratio IC50 in assay [1] was found to be 62. The pIC50 in assay [2] is 6.06; in assay [3], 7.85.

In the case of `CCCNC1=NC(=O)/C(=C2\CCNC(=O)c3[nH]c(-c4ccccc4)cc32)N1`, in assay [1], the Ratio IC50 is more than 64. The pIC50 was less than 5.00 in assay [2] and 6.81 in assay [3].

Regarding `COc1ccc(CNC2=NC(=O)/C(=C3\CCNC(=O)c4[nH]c(-c5ccccc5)cc43)N2)cc1`, the Ratio IC50 in assay [1] is more than 17. The pIC50 in assay [2] is less than 5.00; in assay [3], 6.23.

Consider `Nc1nc(C2=C3C(=Nc4ccccc43)C(=O)NCC2)c(O)[nH]1`, for which the Ratio IC50 in assay [1] was 29. In addition, the pIC50 in assay [2] was 6.63.
